High-throughput results as filed in PubChem.
KCNQ1 act: potentiators or activators of KCNQ1 channel, primary screen, cell-based, thallium flux, high-throughput; Potassium voltage-gated channel subfamily KQT member 1 (Homo sapiens), P51787; CHO-K1 KCNQ1, thallium flux FluxOR fluorescence; hits give high values; B-score at 10 µM; hit rate 0.35% among 310,000;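 active = fluorescence ratio B-score, a plate-corrected score, at least three library SD, with initial intensity B-score within 5 SD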
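Material: CHO-K1 cells stably expressing KCNQ1. Medium: assay buffer for compound exposure, DMSO matched across wells. Reagent: K+/Tl+ depolarizing stimulus. Compound dosing: single-concentration screen. Times: 37 °C overnight plating, 90-min dark dye load, 20-min compound pretreatment. Technique: FluxOR Tl+ flux fluorescence.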
hERG protect: hERG rescue from dofetilide block, primary screen, cell-based, CHO-hERG, FluxOR thallium flux, dofetilide IC70; Voltage-gated inwardly rectifying potassium channel KCNH2 (Homo sapiens), Q12809; dofetilide IC70 present; activation (rescue from dofetilide block), less the hit threshold, % at 10 µM; hit rate 0.51% among 310,000;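 active = activation above the mean of controls blocked by dofetilide plus 5 SD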;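 note: thallium influx through hERG after potassium depolarization seen as dye fluorescence rise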
Kir21 block: inhibitors of mouse Kir2.1 inward-rectifier potassium channel. Inward rectifier potassium channel 2 (Mus musculus), P35561. HEK293-Kir2.1, FluxOR thallium flux fluorescence; hits give low values. B-score at 10 µM. hit rate 0.85% among 310,000;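 active = fluorescence ratio B-score at or below minus 3 SD of library scores, with starting-brightness B-score within 2 SD, cut at about -4.2 in these data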;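 note: channel flux triggered by added potassium and thallium sulfate stimulus; B-score of peak minus minimum fluorescence over baseline after thallium stimulus; more negative B-score means stronger Kir2.1 block with less thallium influx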
KCNK3 block: human KCNK3 channel inhibitors, primary screen, CHO cells, FluxOR thallium flux, B-score; AID 602410, 2012; B-score at 10 µM; Potassium channel subfamily K member 3 (Homo sapiens), O14649; FluxOR fluorescence; hits give low values; hit rate 0.84% among 340,000;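 active = B-score under library mean minus 4 SD, starting fluorescence ratio at most library mean plus 5 SD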;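 note: more negative B-score means stronger inhibition of thallium flux through KCNK3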
KCNK9 block: KCNK9 potassium channel inhibitors, primary screen, HEK293 cells, thallium flux | Potassium channel subfamily K member 9 (Homo sapiens), Q9NPC2 | FluxOR thallium flux fluorescence; hits give low values | B-score at 10 µM | hit rate 1.2% among 310,000 | AID 488922, 2010;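 active = ratio B-score over 3 SD below the library mean, with starting fluorescence within 5 SD of its mean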;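 note: negative B-score means less thallium flux so channel inhibition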
KCNQ1 inh: inhibitors of human KCNQ1 channel, primary screen, cell-based, thallium flux, high-throughput. B-score at 10 µM. CHO-K1 KCNQ1, FluxOR thallium flux fluorescence; hits give high values. hit rate 1.3% among 310,000;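 active = compounds whose thallium flux B-score, printed positive for inhibition, exceeds three library SD while starting fluorescence stays within three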;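 note: channel opened by potassium depolarization with thallium stimulus after 20 min compound exposure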
KCNQ1 block val: KCNQ1 potassium channel inhibitors, confirmation, cell-based, Tl flux, duplicate; shares compounds with KCNQ1 inh; KCNQ1 cell line, FluxOR thallium flux fluorescence; inhibition, % at 10 µM; hit rate 93% among 1,600; AID 588353, 2011;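 active = primary screen active, with duplicate mean exceeding buffer control mean plus 3 SD of buffer wells, cut at about 28% in these data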
CHO KCNQ1 ctr: thallium flux effects in parental CHO cells, counter-screen for KCNQ1 inhibitor project, cell-based, Tl flux | shares compounds with KCNQ1 inh | parental CHO-K1, FluxOR thallium flux fluorescence ratio; hits give low values; zero means no signal rise above baseline | fluorescence ratio (Tl flux) at 10 µM | hit rate 21% among 1,600 | AID 588366, 2011;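 active = mean of duplicate thallium-flux fluorescence ratios in parental host cells more than 5 SD below the buffer control mean, cut at about 0.38 in these data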;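 note: ratio is peak minus minimum fluorescence divided by baseline fluorescence; actives read low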
KCNQ1 ephys val: KCNQ1 channel inhibitors, confirmation, orthogonal assay, cell-based, automated electrophysiology; shares compounds with KCNQ1 inh; calls only at 10 µM; AID 624120, 2012; KCNQ1-CHO cells, automated patch clamp current; hit rate 20% among 490;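 active = KCNQ1 current drop exceeding 3 SD of negative control wells, seen in both duplicate runs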;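 note: steady state current during a 2 s step from -80 to +40 mV; negative values mean current inhibition and positive values mean potentiation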
KCNQ2 spec: KCNQ2 channel inhibition, selectivity assay for KCNQ1 inhibitor project, cell-based; shares compounds with KCNQ1 inh; KCNQ2 cells, FluxOR thallium flux fluorescence; inhibition, % at 10 µM; hit rate 71% among 1,600;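 active = mean percent inhibition of the KCNQ2 thallium signal more than 5 SD above the buffer-only control wells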;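 note: KCNQ2 expressed in CHO cells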
Target sequence (O88943 whole entry, looked up): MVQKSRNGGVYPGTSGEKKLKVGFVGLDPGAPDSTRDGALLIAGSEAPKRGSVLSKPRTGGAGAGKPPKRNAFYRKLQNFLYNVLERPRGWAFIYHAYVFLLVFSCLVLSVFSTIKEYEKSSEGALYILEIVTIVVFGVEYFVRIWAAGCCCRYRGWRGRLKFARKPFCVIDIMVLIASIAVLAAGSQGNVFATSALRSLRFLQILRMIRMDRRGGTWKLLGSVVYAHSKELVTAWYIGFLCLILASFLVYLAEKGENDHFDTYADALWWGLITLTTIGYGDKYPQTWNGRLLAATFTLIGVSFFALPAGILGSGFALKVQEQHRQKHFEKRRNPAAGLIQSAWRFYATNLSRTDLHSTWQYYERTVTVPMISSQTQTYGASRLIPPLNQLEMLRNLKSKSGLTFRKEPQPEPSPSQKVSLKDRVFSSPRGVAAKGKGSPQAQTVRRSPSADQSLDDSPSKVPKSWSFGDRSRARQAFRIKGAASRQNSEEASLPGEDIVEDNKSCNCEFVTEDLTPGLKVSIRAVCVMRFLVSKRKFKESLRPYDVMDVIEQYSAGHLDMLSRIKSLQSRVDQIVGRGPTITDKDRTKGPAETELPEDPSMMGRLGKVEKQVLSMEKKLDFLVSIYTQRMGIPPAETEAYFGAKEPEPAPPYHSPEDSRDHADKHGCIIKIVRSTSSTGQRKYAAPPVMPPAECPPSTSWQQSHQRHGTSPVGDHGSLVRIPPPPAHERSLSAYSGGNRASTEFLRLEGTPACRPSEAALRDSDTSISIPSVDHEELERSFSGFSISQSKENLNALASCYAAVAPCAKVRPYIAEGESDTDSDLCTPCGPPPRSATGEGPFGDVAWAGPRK
KCNQ1-KCNE1 inh: KCNQ1/KCNE1 channel inhibition, selectivity assay for KCNQ1 inhibitor project, CHO-K1 cells, thallium flux, FluxOR | shares compounds with KCNQ1 inh | FluxOR thallium flux fluorescence | inhibition, % at 10 µM | hit rate 77% among 1,600 | AID 652147, 2013;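 active = mean percent inhibition of duplicate wells above the buffer-only control mean plus 3 SD of those controls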
KCNK9 block conf: KCNK9 potassium channel inhibitors, confirmation, HEK293 cells, thallium flux, duplicate. inhibition, % at 10 µM. hit rate 43% among 4,900. shares compounds with KCNK9 block. FluxOR thallium flux fluorescence;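 active = thallium signal inhibited by more than 5 SD of the compound-free buffer control wells, on both duplicate plates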
Kir2-1 spec: mouse Kir2.1 channel inhibition, confirmation, selectivity assay for KCNK9 modulator project, cell-based, HEK293, thallium flux; hit rate 4% among 4,900; AID 492993, 2010; Kir2.1 cells, FluxOR thallium flux fluorescence; inhibition, % at 10 µM; shares compounds with KCNK9 block;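 active = thallium signal drop more than 5 SD beyond the mean of the no-compound control wells, seen in both duplicate plates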;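 note: signal is fluorescence rise after thallium addition divided by baseline fluorescence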
KCNK9 uninduced: thallium flux in non-induced HEK293 cells, confirmation, counter-screen for KCNK9 inhibitor project, cell-based, second counter screen, non-induced KCNK9-HEK293; FluxOR thallium flux; shares compounds with KCNK9 block; hit rate 40% among 4,900; inhibition, % at 10 µM;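 active = thallium signal drop beyond 5 SD of the untreated control mean, on both duplicate plates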
KCNK3 confirm: retest of human KCNK3 channel inhibitors, confirmation, CHO cells, FluxOR thallium flux, triplicate; shares compounds with KCNK3 block; FluxOR fluorescence; 0% buffer, 100% carvedilol maximal block; ratio percent of control, % at 10 µM; hit rate 99% among 2,400;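 active = ratio percent of control, averaged over triplicates, above buffer control mean plus 5 SD, cut at about 64% in these data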;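 note: ratio is the fluorescence rise from min to max over baseline after thallium stimulus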
KCNK3 noninduced: thallium flux inhibition in non-induced cells, primary screen, counter-screen for KCNK3 inhibitor project, cell-based, non-induced KCNK3 line, FluxOR thallium, triplicate; shares compounds with KCNK3 block; hit rate 40% among 2,400; non-induced KCNK3 parental cells; hits give low values; thallium flux ratio (lower = more inhibition) at 10 µM; AID 651747, 2012;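 active = thallium flux ratio, averaged over three wells, more than 5 SD below the buffer control mean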;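 note: host cells are CHO cells without KCNK3 induction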
Hits are given with their value; i = inactive; nt = not tested or not shown; + = active, no number. Sampled rows, rich in hits. Any-hit rate of the full collection: about 3.7%.

SMILES | KCNQ1 act | hERG protect | Kir21 block | KCNK3 block | KCNK9 block | KCNQ1 inh | KCNQ1 block val | CHO KCNQ1 ctr | KCNQ1 ephys val | KCNQ2 spec | KCNQ1-KCNE1 inh | KCNK3 confirm | KCNK3 noninduced | others
O=S(=O)(Cc1ccccc1)C(CCCc1ccccc1)S(=O)(=O)Cc1ccccc1 | nt | nt | nt | i | nt | nt | nt | nt | nt | nt | nt | nt | nt
COc1ccc(CCNC(C(=O)Nc2cc(C)cc(C)c2)c2ccccc2)cc1 (centres undefined) | i | i | i | -14 | i | 12 | 88 | 0.37 | nt | 122% | 144% | 118 | 0.14
C=CCOc1cccc(CNc2cccc(C(=O)O)c2)c1 | i | i | i | i | i | i | nt | nt | nt | nt | nt | nt | nt
O=C(Nc1ccccc1)c1ccc(-c2ccc(Br)cc2)o1 | i | i | i | i | i | i | nt | nt | nt | nt | nt | nt | nt
CS(=O)(=O)Cc1ccc(C(=O)N2CCCC2c2cccs2)cc1 (centres undefined) | i | i | i | i | i | i | nt | nt | nt | nt | nt | nt | nt
CC(=O)c1ccccc1NC(=O)COC(=O)CN1C(=O)C2CCCCC2C1=O (centres undefined) | nt | nt | nt | i | nt | nt | nt | nt | nt | nt | nt | nt | nt
O=C(Nc1ccc(Cl)c(Cl)c1)c1ccc(Cn2cc(Cl)cn2)cc1 | i | i | i | -12 | i | 8 | 112 | i | i | 105% | 112% | 109 | i
CCOC(=O)CC(NC(=O)c1cccc2c1C(=O)N(Cc1cccnc1)C2)c1ccc(OC(C)C)cc1 (centres undefined) | i | i | i | i | i | i | nt | nt | nt | nt | nt | nt | nt | KCNK9 block conf=i;Kir2-1 spec=i;KCNK9 uninduced=i
Cc1cc(OCC(=O)NC(C)(C)C)ccc1Cl | i | i | i | i | i | i | nt | nt | nt | nt | nt | nt | nt
CCOCCCNC(C(=O)Nc1ccc(OC)c(Cl)c1)c1ccccc1 (centres undefined) | i | i | i | i | i | i | nt | nt | nt | nt | nt | nt | nt
CCCNC(=S)N1CCN(c2nc(C)nc3sc4c(c23)CCCC4)CC1 | i | i | i | -9.5 | i | 8 | 112 | i | i | 135% | 170% | 134 | 0.14
CCc1nn(C(CC)C(=O)NCc2cccc(OC)c2OC)c(=O)c2cc3occc3n12 (centres undefined) | i | i | i | i | i | i | nt | nt | nt | nt | nt | nt | nt
Cc1nc2ccc(S(=O)(=O)Nc3cccc(-c4nc5cccnc5s4)c3C)cc2s1 | i | i | i | -9.6 | i | 12 | 145 | 0.32 | nt | 105% | + | 114 | i
Cn1c(N2CCN(C(c3ccccc3)c3ccccc3)CC2)nc2ccccc21 | i | i | i | -13 | -14 | 12 | 142 | i | i | 142% | + | 117 | 0.16 | KCNK9 block conf=84%;Kir2-1 spec=i;KCNK9 uninduced=i
CC(C)(C)c1ccc(OCC(=O)Nc2ccncc2)c(Br)c1 | i | i | i | -8.8 | i | 19 | 142 | i | i | i | 74% | 138 | 0.12
COc1ccc(-c2csc(N(CC(C)C)C(=O)c3ccco3)n2)cc1 | i | i | i | -9.9 | i | 7 | 107 | i | + | 80% | 139% | 162 | 0.073
Cc1ccc2c(c1)N(S(=O)(=O)c1cc(-c3onc(C)c3C)ccc1C)CCO2 | i | i | i | -11 | -7.5 | 7 | 77 | 0.35 | nt | 106% | 93% | 106 | i
Cc1ccn2cc(-c3cccc(NC(=O)c4cccs4)c3)nc2c1 | i | i | i | -11 | i | 8 | 58 | i | nt | i | 82% | 96 | i
CNc1nc(SCc2ccc(C)cc2)nc2c1CCCC2 | i | i | i | -11 | i | 10 | 130 | i | i | 101% | 102% | 134 | 0.15
COC(=O)C1C(c2ccccc2)C(C(=O)OCc2ccco2)C1c1ccccc1 (centres undefined) | i | i | i | -11 | -8.3 | 6 | 95 | 0.36 | nt | 111% | 164% | 116 | 0.15 | KCNK9 block conf=44%;Kir2-1 spec=i;KCNK9 uninduced=24%
COc1ccc2[nH]c3c(N4CCc5ccccc5C4)ncnc3c2c1 | i | i | i | -8.7 | i | 11 | 143 | 0.25 | nt | 115% | + | 130 | 0.12
Fc1ccc(C2c3cccn3CCN2C(=S)Nc2cccc(F)c2)cc1 (centres undefined) | i | i | i | -10 | -7.5 | 9 | 118 | i | + | 116% | 182% | 135 | 0.15
